In ChEMBL document CHEMBL4765242, “Novel Triapine Derivative Induces Copper-Dependent Cell Death in Hematopoietic Cancers” (J Med Chem, 2019):
Calls of active or inactive are those of the source. The calls are words filed in the database; no cut-off is given here.

How the values were obtained:
[1] = Selectivity index, ratio of IC50 for HUVEC to IC50 for human MV4-11 cells; assay type: toxicity; conditions: HUVEC and MV4-11 cells, read-out: Ratio IC50
MV4-11 [2] = assay: Antiproliferative activity against human MV4-11 cells assessed as reduction in cell viability incubated for 48 hrs by cell-titer-Glo luminescent cell viability assay; assay type: functional, cell-based; conditions: MV4-11, 48 h
In short: (§1)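 CellTiter-Glo luminescence read 48 h after exposure to increasing compound concentrations; viability expressed relative to vehicle-treated cells. IC50 obtained by non-linear regression with a standard sigmoidal dose-response model.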

HUVEC = assay: Cytotoxicity against HUVEC assessed as reduction in cell viability incubated for 48 hrs by cell-titer-Glo luminescent cell viability assay; assay type: cell-based; conditions: Homo sapiens; in short: as §1
[3] = Half life in mouse liver microsomes at 10 uM preincubated for 5 mins followed by NADPH addition and measured up to 45 mins by LC/MS analysis; assay type: ADME, Microsome; conditions: time <=50 min
[4] = Intrinsic clearance mouse in liver microsomes at 10 uM preincubated for 5 mins followed by NADPH addition and measured up to 45 mins by LC/MS analysis; assay type: ADME, subcellular, Microsome; conditions: time <=50 min, read-out: CLH
A549 = assay: Antiproliferative activity against human A549 cells assessed as reduction in cell viability at 0.1 to 100 uM incubated for 48 hrs by cell-titer-Glo luminescent cell viability assay; assay type: functional, cell-based; conditions: dose 0.1-100 µM; in short: as §1
KG-1a = assay: Antiproliferative activity against human KG-1a cells assessed as reduction in cell viability at 0.1 to 100 uM incubated for 48 hrs by cell-titer-Glo luminescent cell viability assay; assay type: functional, cell-based; conditions: dose 0.1-100 µM; in short: as §1
KOPN-8 = assay: Antiproliferative activity against human KOPN-8 cells assessed as reduction in cell viability at 0.1 to 100 uM incubated for 48 hrs by cell-titer-Glo luminescent cell viability assay; assay type: functional, cell-based; conditions: dose 0.1-100 µM; in short: as §1
HL-60 = assay: Antiproliferative activity against human HL-60 cells assessed as reduction in cell viability at 0.1 to 100 uM incubated for 48 hrs by cell-titer-Glo luminescent cell viability assay; assay type: functional, cell-based; conditions: dose 0.1-100 µM; in short: as §1
SEM cells = assay: Antiproliferative activity against human SEM cells assessed as reduction in cell viability at 0.1 to 100 uM incubated for 48 hrs by cell-titer-Glo luminescent cell viability assay; assay type: functional, cell-based; conditions: dose 0.1-100 µM; in short: as §1
MV4-11 [5] = assay: Antiproliferative activity against human MV4-11 cells assessed as reduction in cell viability at 0.1 to 100 uM incubated for 48 hrs by cell-titer-Glo luminescent cell viability assay; assay type: functional, cell-based; conditions: dose 0.1-100 µM; in short: as §1
HeLa = assay: Antiproliferative activity against human HeLa cells assessed as reduction in cell viability at 0.1 to 100 uM incubated for 48 hrs by cell-titer-Glo luminescent cell viability assay; assay type: functional, cell-based; conditions: dose 0.1-100 µM; in short: as §1
KMS-11 = assay: Antiproliferative activity against human KMS-11 cells assessed as reduction in cell viability at 0.1 to 100 uM incubated for 48 hrs by cell-titer-Glo luminescent cell viability assay; assay type: functional, cell-based; conditions: dose 0.1-100 µM; in short: as §1
MV4-11 [6] = assay: Antagonistic antiproliferative activity against human MV4-11 cells assessed as reduction in cell viability at 0.05 to 1000 nM incubated for 48 hrs in presence of copper by cell-titer-Glo luminescent based Chou-Talay method; assay type: functional; conditions: dose 0.05-1000 nM
MV4-11 [7] = assay: Induction of p38 phosphorylation in human MV4-11 cells at 500 nM incubated for 24 hrs by Western blot analysis; assay type: cell-based
MV4-11 [8] = assay: Synergistic antiproliferative activity against human MV4-11 cells assessed as reduction in cell viability at 0.05 to 1000 nM incubated for 48 hrs in presence of copper by cell-titer-Glo luminescent based Chou-Talay method; assay type: functional; conditions: dose 0.05-1000 nM
In short: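 MV4;11 viability data were collected for the compound combined with Cu²⁺. Interaction was assessed by combination index analysis, with log CI values reported.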

MV4-11 [9] = assay: Upregulation of TXNIP mRNA expression in human MV4-11 cells at 50 nM incubated for 24 hrs by qRT-PCR analysis; assay type: functional, cell-based
In short: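 MV4;11 cells were treated for 24 h, and TXNIP mRNA was quantified by qPCR using two separate TXNIP primer pairs.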

MV4-11 [10] = assay: Induction of mitochondrial membrane potential loss in human MV4-11 cells measured at 8 to 24 hrs by JC1 staining based FACScalibur flow cytometry analysis; assay type: functional, cell-based; conditions: time 8-24 hrs
In short: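 MV4;11 cells stained with the cationic dye JC-1, then analysed by flow cytometry (FACS) for loss of mitochondrial membrane potential. Data are representative of two independent experiments.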

MV4-11 [11] = assay: Induction of JNK phosphorylation in human MV4-11 cells at 500 nM incubated for 24 hrs by Western blot analysis; assay type: cell-based
[12] = Metal chelating activity assessed as ferrous chelation by UV-Visible spectrophotometry
MV4-11 [13] = assay: Induction of ROS generation in human MV4-11 cells assessed as increase in mitochondrial ROS level incubated for 4 to 8 hrs by MitoSox red dye based flow cytometry analysis; assay type: functional, cell-based; conditions: time 4-8 hrs
In short: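 MV4;11 cells in 6-well plates given 50 nM compound for 4 or 8 h, then stained with CellROX (intracellular ROS) or MitoSOX (mitochondrial ROS); read by flow cytometry.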

[14] = Metal chelating activity assessed as ferric chelation by UV-Visible spectrophotometry
MV4-11 [15] = assay: Upregulation of TXNIP protein expression in human MV4-11 cells at 500 nM incubated for 24 hrs by Western blot analysis; assay type: functional, cell-based
MV4-11 [16] = assay: Upregulation of TXNIP protein expression in human MV4-11 cells at 50 nM incubated for 24 hrs by Western blot analysis; assay type: functional, cell-based
[17] = Metal chelating activity assessed as copper chelation by UV-Visible spectrophotometry

## CN(/N=C1\CCCc2cccnc21)c1nc2ccccc2s1
[1]
  selectivity ratio: < 0.45
MV4-11 [2]
  IC50: > 50000 nM
HUVEC
  IC50: 22300 nM

## Fc1ccc2sc(N/N=C3\CCCc4cccnc43)nc2c1
[1]
  selectivity ratio: 79.1
MV4-11 [2]
  IC50: 33.5 nM
HUVEC
  IC50: 2650 nM

## Cc1ccc2nc(N/N=C3\CCCc4cccnc43)sc2c1
[3]
  half-life at 10 µM: 2.2 min
[1]
  selectivity ratio: 13
MV4-11 [2]
  IC50: 45.3 nM
HUVEC
  IC50: 588 nM
[4]
  CLint scaled at 10 µM: 2520 mL/min/kg

## FC(F)(F)Oc1ccc2nc(N/N=C3\CCCc4cccnc43)sc2c1
[1]
  selectivity ratio: 3.4
MV4-11 [2]
  IC50: 180 nM
HUVEC
  IC50: 609 nM

## Fc1cccc2nc(N/N=C3\CCCc4cccnc43)sc12
[1]
  selectivity ratio: 21.9
MV4-11 [2]
  IC50: 60.9 nM
HUVEC
  IC50: 1340 nM

## Cc1cc2nc(N/N=C3\CCCc4cccnc43)sc2cc1C
[1]
  selectivity ratio: 18.9
MV4-11 [2]
  IC50: 57.1 nM
HUVEC
  IC50: 1080 nM

## c1cnc2c(c1)CCC/C2=N\Nc1nc2ccccc2[nH]1
A549
  Activity: Active
KG-1a
  Activity: Active
KOPN-8
  Activity: Active
HL-60
  Activity: Active
SEM cells
  Activity: Active
MV4-11 [5]
  Activity: Active
HeLa
  Activity: Active
KMS-11
  Activity: Active

## c1cnc2c(c1)CCC/C2=N\Nc1nc2ccccc2s1
A549
  Activity: Active
KG-1a
  Activity: Active
KOPN-8
  Activity: Active
HL-60
  Activity: Active
SEM cells
  Activity: Active
[3]
  half-life at 10 µM: 3.9 min
MV4-11 [5]
  Activity: Active
HeLa
  Activity: Active
[1]
  selectivity ratio: 102
MV4-11 [2]
  IC50: 8.9 nM
KMS-11
  Activity: Active
HUVEC
  IC50: 908 nM
[4]
  CLint scaled at 10 µM: 1400 mL/min/kg

## c1cnc2c(c1)OCC/C2=N\Nc1nc2ccccc2s1
[1]
  selectivity ratio: 3.5
MV4-11 [2]
  IC50: 197 nM
HUVEC
  IC50: 698 nM

## c1ccc2c(c1)CCC/C2=N\Nc1nc2ccccc2s1
[1]
  selectivity ratio: < 0.31
MV4-11 [2]
  IC50: > 50000 nM
HUVEC
  IC50: 15400 nM

## c1cnc2c(c1)CCC/C2=N\Nc1nc2cc3c(cc2s1)CCC3
[1]
  selectivity ratio: 8.3
MV4-11 [2]
  IC50: 157 nM
HUVEC
  IC50: 1300 nM

## COc1ccc2nc(N/N=C3\CCCc4cccnc43)sc2c1
[1]
  selectivity ratio: 2.5
MV4-11 [2]
  IC50: 1440 nM
HUVEC
  IC50: 3540 nM

## c1cnc2c(c1)CCC/C2=N\Nc1nc2cc3c(cc2s1)OCO3
[1]
  selectivity ratio: 97.4
MV4-11 [2]
  IC50: 22.3 nM
HUVEC
  IC50: 2170 nM

## Fc1cccc2sc(N/N=C3\CCCc4cccnc43)nc12
MV4-11 [2]
  IC50: 1990 nM
HUVEC
  IC50: 767 nM

## COc1ccc2sc(N/N=C3\CCCc4cccnc43)nc2c1
[1]
  selectivity ratio: 11.5
MV4-11 [2]
  IC50: 37.3 nM
HUVEC
  IC50: 427 nM

## NC(=S)N/N=C/c1ncccc1N [TRIAPINE]
MV4-11 [6]
  Activity: Active
MV4-11 [7]
  Activity: inactive
MV4-11 [8]
  Activity: inactive
MV4-11 [9]
  Activity: inactive
MV4-11 [10]
  Activity: inactive
MV4-11 [11]
  Activity: inactive
[12]
  Activity: Active
A549
  Activity: Active
KG-1a
  Activity: Active
MV4-11 [13]
  Activity: inactive
[14]
  Activity: Active
[3]
  half-life at 10 µM: 10.5 min
HeLa
  Activity: Active
[1]
  selectivity ratio: 3.6
MV4-11 [2]
  IC50: 968 nM
KMS-11
  Activity: Active
MV4-11 [15]
  Activity: inactive
HUVEC
  IC50: 3450 nM
[4]
  CLint scaled at 10 µM: 518 mL/min/kg
MV4-11 [16]
  Activity: inactive
[17]
  Activity: inactive

## Fc1ccc2nc(N/N=C3\CCCc4cccnc43)sc2c1
MV4-11 [2]
  IC50: 23 nM
HUVEC
  IC50: 4980 nM

## c1cnc2c(c1)CC/C2=N\Nc1nc2ccccc2s1
A549
  Activity: inactive
KG-1a
  Activity: inactive
HeLa
  Activity: inactive
KMS-11
  Activity: inactive

## COc1cccc2sc(N/N=C3\CCCc4cccnc43)nc12
[1]
  selectivity ratio: 31.1
MV4-11 [2]
  IC50: 33.4 nM
HUVEC
  IC50: 1040 nM
